Measurements taken from ChEMBL document CHEMBL3608246, “Novel benzidine and diaminofluorene prolinamide derivatives as potent hepatitis C virus NS5A inhibitors” (Eur J Med Chem, 2015).
Values belong to the compound of their own block, whether it stands above or below them. Calls of active or inactive are those of the source. The rule behind the calls is not given here.

Columns and labels:
Hepatitis C virus [1] = assay: Antiviral activity against HCV genotype 1b NK/R2AN infected in human Huh7.5.1 cells expressing NS5A L31V mutant assessed as reduction in virus replication at 100 pM to 1 uM by luciferase reporter gene assay; format: functional, organism-based; details: Hepacivirus hominis, subtype 1b NK/R2AN, Huh-7
Method in brief: (§1)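 Daclatasvir-resistant NS5A mutant RNAs were transcribed in vitro and electroporated into Huh7.5.1 cells grown in 12-well plates. At 4 h post-transfection, medium was replaced with DMEM containing serially diluted compounds. Cells were harvested 3 days later and Renilla luciferase activity was measured and normalized to mock-treated cells.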

Hepatitis C virus [2] = assay: Antiviral activity against HCV genotype 1b NK/R2AN infected in human Huh7.5.1 cells expressing NS5A Y93H mutant assessed as reduction in virus replication at 100 pM to 1 uM by luciferase reporter gene assay; format: functional, organism-based; details: Hepacivirus hominis, subtype 1b NK/R2AN, Huh-7; method in brief: as §1
Hepatitis C virus [3] = assay: Antiviral activity against HCV genotype 2a JFH5a infected in human Huh7.5.1 cells transfected with JFH5a-Rluc-ad34 assessed as reduction in virus proliferation by luciferase reporter gene assay; format: functional, cell-based, Hepacivirus hominis, Huh-7
Hepatitis C virus [4] = assay: Antiviral activity against HCV genotype 1b NK/R2AN infected in human Huh7.5.1 cells assessed as reduction in virus replication by luciferase reporter gene assay; format: functional, organism-based, Hepacivirus hominis, subtype 1b NK/R2AN, Huh-7
[5] = Cytotoxicity against human Huh7.5.1 cells; format: cell-based, Huh-7
hERG (KCNH2) = hERG (KCNH2) (Homo sapiens, UniProt Q12809); assay: Inhibition of human ERG at 10 uM by fluorescence polarization assay based ligand binding assay
[6] = Stability in rat plasma assessed as compound remaining t 100 uM after 0.5 hrs by LC-MS/MS method; format: ADME, cell-free; details: read-out: Stability
Method in brief: (§2)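 Rat plasma pre-warmed 5 min at 37 °C, mixed with test compound from 100 µM stock (3 into 297 parts), incubated at 37 °C; sampled at 0, 15, 30, 60, 120 min, acetonitrile-precipitated, centrifuged 10 min, supernatant analysed by LC-MS/MS.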

[7] = Stability in rat plasma assessed as compound remaining at 100 uM after 1 hr by LC-MS/MS method; format: ADME, cell-free; details: read-out: Stability; method in brief: as §2
[8] = Stability in rat plasma assessed as compound remaining at 100 uM after 2 hrs by LC-MS/MS method; format: ADME, cell-free; details: read-out: Stability; method in brief: as §2
[9] = Stability in human liver microsomes assessed as compound remaining at 1 uM after 0.5 hrs by LC-MS/MS method; format: ADME; details: read-out: Stability
Method in brief: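 Pooled human liver microsomal fraction with β-NADPH, compound at 1 µM, incubated over 30 min; remaining compound in supernatant quantified by LC-MS/MS.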

Cytochrome P450 1A2 = target: T1, Cytochrome P450 1A2 (Homo sapiens, UniProt P05177); assay: Inhibition of human CYP1A2 by luminometry; format: ADME
T1 sequence (P05177 whole entry): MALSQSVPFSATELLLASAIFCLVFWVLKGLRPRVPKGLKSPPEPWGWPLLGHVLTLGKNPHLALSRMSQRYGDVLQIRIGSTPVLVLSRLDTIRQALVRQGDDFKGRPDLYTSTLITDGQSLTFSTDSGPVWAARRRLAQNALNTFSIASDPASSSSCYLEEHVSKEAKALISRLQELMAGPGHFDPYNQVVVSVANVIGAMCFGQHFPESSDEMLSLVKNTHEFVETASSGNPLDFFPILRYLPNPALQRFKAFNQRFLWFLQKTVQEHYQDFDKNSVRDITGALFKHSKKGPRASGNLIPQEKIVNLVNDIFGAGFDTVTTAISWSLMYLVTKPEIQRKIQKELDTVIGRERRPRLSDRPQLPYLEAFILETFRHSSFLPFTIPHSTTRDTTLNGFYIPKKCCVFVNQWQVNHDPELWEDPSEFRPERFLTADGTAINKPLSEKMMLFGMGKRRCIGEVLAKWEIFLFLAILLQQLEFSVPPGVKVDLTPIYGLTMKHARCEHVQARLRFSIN
Method in brief: (§3)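 Human CYP1A2, 2C9, 2C19, 2D6 and 3A4 inhibition by P450-Glo luminescent assay per kit protocol; compounds at 100, 50, 10, 5, 1, 0.1 and 0.01 µM; luminometer read-out.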

Cytochrome P450 2C9 = Cytochrome P450 2C9 (Homo sapiens, UniProt P11712); assay: Inhibition of human CYP2C9 by luminometry; format: ADME; method in brief: as §3
Cytochrome P450 2D6 = Cytochrome P450 2D6 (Homo sapiens, UniProt P10635); assay: Inhibition of human CYP2D6 by luminometry; format: ADME; method in brief: as §3
Cytochrome P450 2C19 = Cytochrome P450 2C19 (Homo sapiens, UniProt P33261); assay: Inhibition of human CYP2C19 by luminometry; format: ADME; method in brief: as §3
Cytochrome P450 3A4 = Cytochrome P450 3A4 (Homo sapiens, UniProt P08684); assay: Inhibition of human CYP3A4 by luminometry; format: ADME; method in brief: as §3
[10] = Half life in Sprague-Dawley rat at 10 mg/kg, po by LC/MS/MS method; format: ADME, organism-based; details: in vivo
Method in brief: (§4)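 Sprague-Dawley rats, 2 male and 1 female per compound per route, parallel design. Vehicle 5% DMSO, 10% solutol, 85% HPBCD; IV 5 mg/kg bolus via tail vein, oral 10 mg/kg. Blood into K2-EDTA tubes at several time points, centrifuged, plasma analysed by LC/MS/MS; non-compartmental analysis.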

[11] = Oral bioavailability in Sprague-Dawley rat at 10 mg/kg by LC/MS/MS method; format: ADME, organism-based; details: in vivo; method in brief: as §4
[12] = Half life in Sprague-Dawley rat at 5 mg/kg, iv by LC/MS/MS method; format: ADME, organism-based; details: in vivo; method in brief: as §4
Hepatitis C virus [13] = assay: Antiviral activity against HCV genotype 1b NK/R2AN infected in human Huh7.5.1 cells assessed as reduction in virus replication in presence of 123 nM NS5B polymerase inhibitor sofosbuvir by luciferase reporter gene assay; format: functional, organism-based; details: Hepacivirus hominis; subtype 1b NK/R2AN; Huh-7
[14] = Hepatitis C virus, genotype 2a JFH5a, Huh-7
[15] = Hepatitis C virus, subtype 1b NK/R2AN, Huh-7

Chain of Cytochrome P450 3A4 (P08684 whole entry): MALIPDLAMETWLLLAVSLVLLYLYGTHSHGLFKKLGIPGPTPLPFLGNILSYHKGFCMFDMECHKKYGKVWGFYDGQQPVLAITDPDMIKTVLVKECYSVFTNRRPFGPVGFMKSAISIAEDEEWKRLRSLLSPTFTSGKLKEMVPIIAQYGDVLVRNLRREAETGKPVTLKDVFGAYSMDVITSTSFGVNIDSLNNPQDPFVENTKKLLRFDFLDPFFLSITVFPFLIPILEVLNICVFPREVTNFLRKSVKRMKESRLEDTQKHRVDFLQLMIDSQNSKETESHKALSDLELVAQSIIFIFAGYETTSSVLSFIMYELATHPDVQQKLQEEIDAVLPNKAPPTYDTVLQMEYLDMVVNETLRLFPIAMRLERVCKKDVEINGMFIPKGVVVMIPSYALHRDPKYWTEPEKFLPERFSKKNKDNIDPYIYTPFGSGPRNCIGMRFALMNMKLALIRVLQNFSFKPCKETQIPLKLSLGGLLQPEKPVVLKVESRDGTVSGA
Chain of Cytochrome P450 2C9 (P11712 whole entry): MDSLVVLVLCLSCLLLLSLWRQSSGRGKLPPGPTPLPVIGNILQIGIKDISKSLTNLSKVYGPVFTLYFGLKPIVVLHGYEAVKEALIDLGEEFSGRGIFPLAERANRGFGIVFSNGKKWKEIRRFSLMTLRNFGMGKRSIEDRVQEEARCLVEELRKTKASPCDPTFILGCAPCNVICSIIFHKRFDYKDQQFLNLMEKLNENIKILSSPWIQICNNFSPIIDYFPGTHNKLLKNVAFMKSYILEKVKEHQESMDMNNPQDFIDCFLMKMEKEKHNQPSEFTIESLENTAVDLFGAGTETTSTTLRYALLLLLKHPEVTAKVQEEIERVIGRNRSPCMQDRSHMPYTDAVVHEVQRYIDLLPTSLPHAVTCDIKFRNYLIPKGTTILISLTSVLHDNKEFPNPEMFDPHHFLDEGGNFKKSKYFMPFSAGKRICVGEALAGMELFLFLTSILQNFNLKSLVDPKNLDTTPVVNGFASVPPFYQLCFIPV
Chain of Cytochrome P450 2D6 (P10635 whole entry): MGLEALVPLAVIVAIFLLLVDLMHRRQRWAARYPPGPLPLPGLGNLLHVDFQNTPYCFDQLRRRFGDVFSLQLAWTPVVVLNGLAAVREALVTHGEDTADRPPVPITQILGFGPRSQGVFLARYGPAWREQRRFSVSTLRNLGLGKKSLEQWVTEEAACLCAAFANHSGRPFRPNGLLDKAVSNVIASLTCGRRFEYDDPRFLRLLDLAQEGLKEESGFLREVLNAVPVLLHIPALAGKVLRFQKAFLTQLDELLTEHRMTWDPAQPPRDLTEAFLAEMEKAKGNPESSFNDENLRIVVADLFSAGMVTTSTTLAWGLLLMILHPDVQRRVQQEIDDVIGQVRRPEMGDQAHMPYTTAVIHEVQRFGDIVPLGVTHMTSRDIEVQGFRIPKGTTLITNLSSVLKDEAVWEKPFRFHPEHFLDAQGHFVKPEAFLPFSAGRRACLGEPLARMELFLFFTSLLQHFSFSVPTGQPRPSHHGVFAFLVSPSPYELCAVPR
Chain of Cytochrome P450 2C19 (P33261 whole entry): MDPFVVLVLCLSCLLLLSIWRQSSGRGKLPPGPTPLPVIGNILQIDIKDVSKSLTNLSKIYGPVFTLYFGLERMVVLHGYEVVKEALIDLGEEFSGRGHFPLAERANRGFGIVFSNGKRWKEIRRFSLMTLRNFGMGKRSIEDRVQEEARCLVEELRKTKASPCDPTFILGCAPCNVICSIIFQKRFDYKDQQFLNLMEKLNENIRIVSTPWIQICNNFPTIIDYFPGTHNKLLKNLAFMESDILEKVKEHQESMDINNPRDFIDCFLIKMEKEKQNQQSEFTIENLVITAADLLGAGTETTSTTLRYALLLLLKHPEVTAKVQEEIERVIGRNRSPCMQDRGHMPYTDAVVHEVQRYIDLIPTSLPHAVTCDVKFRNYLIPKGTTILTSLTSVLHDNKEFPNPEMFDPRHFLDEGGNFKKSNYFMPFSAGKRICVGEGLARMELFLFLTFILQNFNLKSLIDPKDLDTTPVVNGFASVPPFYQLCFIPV
Chain of hERG (KCNH2) (Q12809 whole entry): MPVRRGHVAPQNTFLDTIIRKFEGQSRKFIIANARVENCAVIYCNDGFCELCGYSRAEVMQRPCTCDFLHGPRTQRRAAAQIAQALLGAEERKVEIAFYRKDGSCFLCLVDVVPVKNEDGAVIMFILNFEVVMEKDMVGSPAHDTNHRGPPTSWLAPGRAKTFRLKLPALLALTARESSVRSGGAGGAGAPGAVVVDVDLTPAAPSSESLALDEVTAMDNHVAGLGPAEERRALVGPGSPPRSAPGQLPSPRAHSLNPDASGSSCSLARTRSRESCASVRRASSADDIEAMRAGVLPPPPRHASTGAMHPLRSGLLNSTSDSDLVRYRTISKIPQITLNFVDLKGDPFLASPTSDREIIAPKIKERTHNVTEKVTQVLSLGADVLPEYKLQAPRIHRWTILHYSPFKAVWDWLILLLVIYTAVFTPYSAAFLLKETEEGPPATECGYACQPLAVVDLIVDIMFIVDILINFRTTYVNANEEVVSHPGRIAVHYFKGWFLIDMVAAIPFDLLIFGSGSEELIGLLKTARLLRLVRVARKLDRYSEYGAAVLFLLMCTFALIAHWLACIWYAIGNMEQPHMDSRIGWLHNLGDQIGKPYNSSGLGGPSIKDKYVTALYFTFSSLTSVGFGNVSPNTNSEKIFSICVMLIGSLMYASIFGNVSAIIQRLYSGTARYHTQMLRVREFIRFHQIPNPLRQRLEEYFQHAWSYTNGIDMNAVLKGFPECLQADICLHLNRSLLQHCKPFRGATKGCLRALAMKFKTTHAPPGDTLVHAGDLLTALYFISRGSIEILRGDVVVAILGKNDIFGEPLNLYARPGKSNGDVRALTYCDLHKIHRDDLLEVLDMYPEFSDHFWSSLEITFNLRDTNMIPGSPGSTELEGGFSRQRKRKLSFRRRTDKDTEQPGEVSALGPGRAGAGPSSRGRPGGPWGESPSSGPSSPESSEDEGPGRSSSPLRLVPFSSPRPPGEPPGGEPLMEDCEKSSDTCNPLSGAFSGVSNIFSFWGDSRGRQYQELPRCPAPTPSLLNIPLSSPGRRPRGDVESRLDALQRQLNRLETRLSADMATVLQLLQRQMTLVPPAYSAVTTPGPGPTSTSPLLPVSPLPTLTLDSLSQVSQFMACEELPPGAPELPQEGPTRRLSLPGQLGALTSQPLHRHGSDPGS

Structure (SMILES): COC(=O)N[C@H](C(=O)N1CCC[C@H]1c1ncc(-c2ccc(-c3ccc(-c4cnc([C@@H]5CCCN5C(=O)[C@@H](NC(=O)OC)C(C)C)[nH]4)cc3)cc2)[nH]1)C(C)C
inhibition (Hepatitis C virus [1]): Active
inhibition (Hepatitis C virus [2]): Active

Structure (SMILES): COC(=O)N[C@@H](C(=O)N1CCCC[C@@H]1C(=O)Nc1ccc(-c2ccc(NC(=O)[C@H]3CCCCN3C(=O)[C@H](NC(=O)OC)c3ccccc3)cc2)cc1)c1ccccc1
EC50 (Hepatitis C virus [3]; [14]): 419 nM
EC50 (Hepatitis C virus [4]; [15]): 370 nM
CC50 [5]: > 25000 nM

Structure (SMILES): COC(=O)N[C@@H](C(=O)N1CCC[C@H]1C(=O)Nc1ccc(-c2ccc(NC(=O)[C@@H]3CCCN3C(=O)[C@H](NC(=O)OC)c3ccccc3)cc2)cc1)c1ccccc1
CC50 [5]: > 25000 nM

Structure (SMILES): COC(=O)N[C@@H](C(=O)N1CCC[C@H]1C(=O)Nc1ccc(-c2ccc(NC(=O)[C@@H]3CCCN3C(=O)[C@H](NC(=O)OC)c3ccccc3)cc2C(F)(F)F)c(C(F)(F)F)c1)c1ccccc1 (stereo in doubt; form 1) [listing 1 of 2 here]
EC50 (Hepatitis C virus [3]; huh-7): 0.025 nM
EC50 (Hepatitis C virus [4]; huh-7): 0.0025 nM
inhibition at 10 µM (hERG (KCNH2)): 7.98%
remaining at 0.5 h, 100 µM [6]: 93%
remaining at 1 h, 100 µM [7]: 99%
remaining at 2 h, 100 µM [8]: 99%
remaining at 0.5 h, 1 µM [9]: 79%
EC50 (Cytochrome P450 1A2): 78800 nM
EC50 (Cytochrome P450 2C9): 660 nM
EC50 (Cytochrome P450 2D6): > 100000 nM
EC50 (Cytochrome P450 2C19): 4640 nM
EC50 (Cytochrome P450 3A4): 4640 nM
half-life [10]: 3.8 h
bioavailability [11]: 11.7%
half-life [12]: 2.9 h

Structure (SMILES): COC(=O)N[C@@H](C(=O)N1CC(=O)C[C@H]1C(=O)Nc1ccc(-c2ccc(NC(=O)[C@@H]3CC(=O)CN3C(=O)[C@H](NC(=O)OC)c3ccccc3)cc2)cc1)c1ccccc1
EC50 (Hepatitis C virus [3]; [14]): 0.26 nM
EC50 (Hepatitis C virus [4]; [15]): 0.044 nM
CC50 [5]: > 25000 nM

Structure (SMILES): COC(=O)N[C@@H](C(=O)N1CCC[C@H]1C(=O)Nc1ccc(-c2ccc(NC(=O)[C@@H]3CCCN3C(=O)[C@H](NC(=O)OC)c3ccccc3)c(C)c2)cc1C)c1ccccc1
EC50 (Hepatitis C virus [3]; [14]): 193 nM
EC50 (Hepatitis C virus [4]; [15]): 7.4 nM
CC50 [5]: > 25000 nM

Structure (SMILES): COC(=O)N[C@@H](C(=O)N1CCC[C@H]1C(=O)Nc1ccc(-c2ccc(NC(=O)[C@@H]3CCCN3C(=O)[C@H](NC(=O)OC)c3ccccc3)cc2C(F)(F)F)c(C(F)(F)F)c1)c1ccccc1 (stereo in doubt; form 1) [listing 2 of 2 here]
Activity (Hepatitis C virus [13]): Active

Now from value to compound, other results behind:

EC50 (Hepatitis C virus [4]; [15]): 0.005 nM
remaining at 0.5 h, 100 µM [6]: 65%
remaining at 1 h, 100 µM [7]: 61%
remaining at 2 h, 100 µM [8]: 63%
remaining at 0.5 h, 1 µM [9]: 97%
EC50 (Cytochrome P450 1A2): > 100000 nM
EC50 (Cytochrome P450 2C9): 87.7 nM
EC50 (Cytochrome P450 2D6): 4940 nM
EC50 (Cytochrome P450 2C19): 724 nM
EC50 (Cytochrome P450 3A4): 2460 nM
half-life [10]: 2.34 h
bioavailability [11]: 3.12%
half-life [12]: 0.88 h
Structure (SMILES): COC(=O)N[C@@H](C(=O)N1CCC[C@H]1C(=O)Nc1ccc(-c2ccc(NC(=O)[C@@H]3CCCN3C(=O)[C@H](NC(=O)OC)c3ccccc3)cc2F)c(F)c1)c1ccccc1
EC50 (Hepatitis C virus [3]; [14]): 0.16 nM
CC50 [5]: > 25000 nM
inhibition at 10 µM (hERG (KCNH2)): < 1%

EC50 (Hepatitis C virus [4]; [15]): 0.035 nM
Structure (SMILES): COC(=O)N[C@@H](C(=O)N1CCC[C@H]1C(=O)Nc1ccc(-c2ccc(NC(=O)[C@@H]3CCCN3C(=O)[C@H](NC(=O)OC)c3ccccc3)cc2C)c(C)c1)c1ccccc1
EC50 (Hepatitis C virus [3]; [14]): 0.32 nM
CC50 [5]: > 25000 nM

EC50 (Hepatitis C virus [4]; [15]): 0.004 nM
Structure (SMILES): COC(=O)N[C@@H](C(=O)N1CCC[C@H]1C(=O)Nc1ccc2c(c1)C(=O)c1cc(NC(=O)[C@@H]3CCCN3C(=O)[C@H](NC(=O)OC)c3ccccc3)ccc1-2)c1ccccc1
EC50 (Hepatitis C virus [3]; [14]): 4.3 nM
CC50 [5]: > 25000 nM

EC50 (Hepatitis C virus [4]; [15]): 0.004 nM
remaining at 0.5 h, 1 µM [9]: 95%
EC50 (Cytochrome P450 1A2): > 100000 nM
EC50 (Cytochrome P450 2C9): 269 nM
EC50 (Cytochrome P450 2D6): > 100000 nM
EC50 (Cytochrome P450 2C19): 2940 nM
EC50 (Cytochrome P450 3A4): 1030 nM
half-life [10]: 4.45 h
bioavailability [11]: 13.8%
half-life [12]: 1.62 h
Structure (SMILES): COC(=O)N[C@@H](C(=O)N1CCC[C@H]1C(=O)Nc1ccc2c(c1)C(C)(C)c1cc(NC(=O)[C@@H]3CCCN3C(=O)[C@H](NC(=O)OC)c3ccccc3)ccc1-2)c1ccccc1
EC50 (Hepatitis C virus [3]; [14]): 0.02 nM
CC50 [5]: > 25000 nM
inhibition at 10 µM (hERG (KCNH2)): 25.7%
